STAT3 activator: activators of IL-6 induced STAT3 signaling. activation (% of control), % at 5.6 µM. hit rate 0.91% among 190,000. U3A cells, IL-6 STAT3-luciferase reporter, luminescence; 100% = signal with IL-6 EC80 alone;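 active means activation above the screen-wide mean of compound activation plus 3 SD, cut at about 130% in these data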;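 further: 0% = background luminescence of wells with medium and substrate only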
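Material: STAT3-luciferase reporter U3A cells; Probe or stimulus: IL-6 (33 ng/mL); Incubation: compound pre-incubation 1 h before IL-6, then 6 h stimulation at 37 °C; Technique: luminescence from STAT3-driven luciferase reporter; Evaluation: % activation versus median of IL-6-stimulated wells; Controls: IL-6-only high control.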
PPC-1+TRAIL kill: kills PPC-1 cancer cells in the presence of TRAIL; PPC-1 cells + TRAIL, ATPLite viability luminescence; cell killing (% activity), % at 4 µM or 5 µM; hit rate 0.41% among 220,000;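 active means cell killing above 50% in the first pass at 4 µM, then a duplicate retest at 5 µM averaging 50% or more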;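 further: plate controls were cells with TRAIL plus DMSO for no effect and medium-only wells lacking cells for full effect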
TRAIL sens C8: caspase-8 TRAIL sensitization. hit rate 1% among 360,000. inhibition (viability loss, TRAIL sensitization), % at 10 µM. NB7+C8 cells + TRAIL, ATPlite viability luminescence;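 active means compounds causing at least 50% loss of cell viability in the single-dose screen, relative to plate controls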
STAT3 inh-1: reduces IL-6 driven STAT3 reporter signal; hit rate 0.89% among 190,000; AID 862; U3A cells, IL-6 STAT3-luciferase reporter, luminescence; host cell line lacks STAT1; inhibition, % at 5.5 µM;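 active means inhibition above the mean inhibition across all screened compounds plus 3 SD, cut at about 44% in these data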;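 further: 0% = DMSO only wells and 100% = 100 µM nifuroxazide control wells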
STAT1 blocker: reduces IFN-gamma driven STAT1 reporter signal. NIH 3T3 STAT1-luciferase reporter, luminescence. hit rate 0.35% among 200,000. inhibition, % at 5.5 µM. AID 920;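 active means inhibition above a set limit, the mean inhibition across all tested compounds plus 3 SD, cut at about 34% in these data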;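 further: 0% = IFN-gamma with DMSO and 100% = IFN-gamma with 300 µM nifuroxazide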
STAT3 inh-2: confirmation of STAT3 signaling inhibitors; inhibition, % at 5.7 µM; AID 1265; shares compounds with STAT3 inh-1; hit rate 45% among 1,200; U3A cells, IL-6 STAT3 luciferase reporter, luminescence; cell line lacks STAT1;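 active means inhibition above the hit cutoff computed for the primary STAT3 screen, cut at about 44% in these data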;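 further: 0% = IL-6 plus DMSO and 100% = IL-6 plus nifuroxazide control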
NFkB inh STAT3ct: inhibits NF-kappaB, counter-screen to STAT3 inhibitors; inhibition, % at 5.7 µM; shares compounds with STAT3 inh-1; hit rate 36% among 1,200; HEK293T NF-kB luciferase reporter, TNF-alpha induced; AID 1308;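 active means inhibition above the mean of solvent-only control wells plus 3 SD, cutoff set per campaign, cut at about 13% in these data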;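 further: 0% = TNF-alpha with DMSO and 100% = TNF-alpha with MG high control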
STAT1 inh 2: STAT1 inhibition in STAT3 inhibitor counter-screen; shares compounds with STAT3 inh-1; NIH 3T3 STAT1-luciferase reporter, IFN-gamma induced, luminescence; inhibition, % at 5.7 µM; hit rate 27% among 1,200; AID 1317;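 active means inhibition above the mean plus 3 SD of solvent-only control wells, limit set per screening run, cut at about 16% in these data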;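 further: 0% = DMSO with IFN-gamma and 100% = nifuroxazide control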
* marks the source's active call; other numbers are inactive results; x = no result shown. Hits are enriched below; roughly 1.8% of the tested compounds scored in any of these assays.

SMILES	STAT3 activator	PPC-1+TRAIL kill	TRAIL sens C8	STAT3 inh-1	STAT1 blocker	STAT3 inh-2	NFkB inh STAT3ct	STAT1 inh 2
O=C(COc1c(Br)cc(Br)c2cccnc12)Nc1ccccc1F	97.4	7.6	1.1	11.9	-3.9	x	x	x
COc1ccc(C(=O)Nc2cccc3c2CCCC3)c(OC)c1	x	x	-6.8	x	x	x	x	x
O/C(=C\c1ccc2ccccc2n1)c1ccc(O)cc1O	52.2	47.9	65.7*	60.9*	4.1	28.5	-20.8	-87.9
CCN1CCN(/C=N/c2nc3c(s2)CCCC3)CC1	57.6	21.4	20.2	52.3*	-14.4	17.1	3.7	-29.8
CS(=O)(=O)N1CCc2cc(S(=O)(=O)Nc3ccc4c(c3)OCCO4)ccc21	63.9	4.6	2.3	46.0*	27.2	36.3	1.8	20.8*
CS(=O)(=O)N1CCCC(c2nc(-c3ccc(S(=O)(=O)NCc4ccccc4)cc3)no2)C1 (stereo not given)	47.3	-0.9	30.4	66.5*	13.6	72.0*	26.0*	22.0*
Cc1cccc(Cc2nc3ccccc3[nH]2)c1	x	x	-0.4	x	x	x	x	x
COc1ccc(/C=C(\C#N)C(=O)NCC(c2ccc(F)cc2)N2CCOCC2)cc1 (stereo not given)	x	10.5	1.3	x	x	x	x	x
COc1cc(C(=O)N2CCN(c3ncnc4sc(C)c(C)c34)CC2)cc(OC)c1OC	61.9	13.1	12.9	51.7*	36.8*	45.1*	17.2*	30.9*
O=C(Nc1cccc(S(=O)(=O)Nc2ccccc2Cl)c1)c1ccc(Cl)nc1	66.3	16.5	28.0	43.8*	24.3	50.3*	11.0	13.2
CCCCN(C(=O)CSc1ncn[nH]1)c1c(N)n(Cc2ccccc2)c(=O)[nH]c1=O	x	x	-0.6	x	x	x	x	x
COc1cc(/C=N/Nc2nc(Nc3ccccc3)nc(-n3nc(C)cc3C)n2)cc(OC)c1OC	105.0	2.3	31.6	-5.6	-16.9	x	x	x
COc1ccccc1N1CCN(CC(O)COc2ccc(C)cc2C)CC1 (stereo not given)	x	x	6.9	x	x	x	x	x
Cc1cccc(NC(=O)c2ccc3c(Cl)c4c(nc3c2)CCCC4)n1	51.4	35.9	69.9*	64.0*	-52.1	24.7	-7.3	-112.0
COc1ccc(-c2ccc3ccccc3n2)cc1	54.9	43.3	57.5*	55.0*	23.2	17.8	-22.8	-107.3
Cc1ccc(C(=O)CSc2cnc3ccccc3n2)cc1C	56.4	9.0	4.2	54.2*	-20.0	-29.8	-19.2	-43.9
C/C(=N\OCc1nc2ccccc2c(=O)n1/N=C/c1cc(C)cc([N+](=O)[O-])c1O)c1ccccc1	x	19.4	9.0	x	x	x	x	x
CCOC(=O)c1c(C)[nH]c(C2=NNC(=Nc3ccc(OCC)cc3)SC2)c1C	50.5	19.4	-8.9	59.7*	28.9	9.8	-9.4	-7.6
O=C(Nc1cc(Cl)ccn1)C1CCN(S(=O)(=O)c2cccs2)CC1	56.2	25.0	19.0	51.2*	0.0	43.1	1.3	-7.4
O=C(N/N=C/c1ccc(OC(=O)c2ccccc2Cl)cc1)c1ccccn1	x	x	25.6	x	x	x	x	x
Cc1ccc(/C=C/c2nc3ccccc3[nH]2)o1	58.8	12.4	17.2	53.7*	10.5	-15.5	-14.7	-34.3
CCOC(=O)C1=C(Cc2ccc(C)cc2)C(=O)c2ccccc2C1=O	49.8	-8.4	x	59.8*	-0.9	59.9*	12.0	-1.8
Cc1ccc(OC(=O)c2ccc3nc(C)sc3c2)cc1	52.4	25.3	x	56.9*	24.0	-11.8	-26.7	-49.4
Cc1nn(C)c(C)c1NC(=O)CSc1nc(C2CC2)nc2c1cnn2-c1ccccc1	61.6	17.6	6.9	50.3*	4.7	36.9	7.3	-3.4
Cc1cc(N/N=C/c2ccccc2O)nc(-c2ccccc2O)n1	105.6	39.1	19.2	-9.6	5.9	x	x	x
CC(=O)c1c(C)[nH]c(C(=O)COc2cc(C)ccc2C(C)C)c1C	44.7	-12.8	26.8	68.1*	27.4	72.7*	21.3*	22.0*
Cc1ccc(S(=O)(=O)N(C)c2ccc(C(=O)N3CCN(Cc4ccc5c(c4)OCO5)CC3)cc2)cc1	57.7	17.0	-3.9	54.0*	13.3	45.5*	10.1	-0.1

Bioassay records: PubChem BioAssay, several laboratories
